Results as given in ChEMBL document CHEMBL3112447, “Discovery of 1-methyl-1H-imidazole derivatives as potent Jak2 inhibitors” (J Med Chem, 2014).

Columns and labels:
[1] = Antitumor activity against human UKE1 cells xenografted in SCID mouse assessed as tumor growth inhibition at 3 mg/kg, po bid administered for 14 days measured on day 28; assay type: functional; details: read-out: TGI
How it was run: (§1)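 UKE-1 cells mixed with matrigel implanted subcutaneously in female SCID mice. On day 15, mice randomized at a mean tumor volume of about 150 mm³. Oral gavage twice daily at 3 or 10 mg/kg, or vehicle, for 14 days. Tumor volume and body weight tracked through the dosing phase.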

[2] = molecular target: Vascular endothelial growth factor receptor 2 (Homo sapiens, UniProt P35968); test: Inhibition of human KDR
How it was run: (§2)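 Panel of 82 kinases. Radiometric filter-binding assay with ATP at or near Km. Compound tested at 0.01, 0.10 and 1.0 μM. Values expressed as minimum possible fold selectivity against Jak2.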

Canis familiaris [3] = test: AUC (0 to 12 hrs) in beagle dog at 10 mg/kg, po; assay type: ADME, organism-based, Canis lupus familiaris, Plasma; design: time < 12 hr, dose 10 mg/kg, route oral; details: in vivo
How it was run: (§3)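 Male beagle dogs. Oral dose 10 mg/kg in 0.1% HPMC, pH 2. IV dose 2.5 mg/kg in 20% TEG/D5W. […] Clearance, Vdss, half-life and oral bioavailability (F%) derived from the plasma profiles.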

[4] = molecular target: Protein kinase C zeta type (Homo sapiens, UniProt Q05513); test: Inhibition of human PKCzeta; how it was run: as §2
[5] = molecular target: Serine/threonine-protein kinase SIK1 (Homo sapiens, UniProt P57059); test: Inhibition of human SIK; how it was run: as §2
[6] = Cytotoxicity against human UKE1 cells expressing Jak2 V617F mutant after 72 hrs by MTS assay; assay type: functional; details: UKE1, 72 h
[7] = molecular target: Tyrosine-protein kinase JAK3 (Mus musculus) (UniProt Q62137); test: (§4) Inhibition of Jak3 in mouse BA/F3 cells expressing TEL-Jak3 assessed as inhibition of STAT5 phosphorylation by Western blotting analysis; assay type: cell-based; details: BaF3
[8] = molecular target: Tyrosine-protein kinase JAK3 (Mus musculus, UniProt Q62137); test: as §4; assay type: cell-based, BaF3
[9] = Cytotoxicity against mouse BA/F3 cells expressing TEL-Jak3 after 72 hrs by MTS assay; assay type: functional; details: BaF3, 72 h
How it was run: (§5)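 BaF3 cells transfected with the kinase domain of Jak1, Jak3 or Tyk2 (TEL fusions). Growth inhibition measured as the counter-screen for cellular selectivity.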

Mus musculus [10] = test: In vivo inhibition of Jak2 in mouse transfected with mouse BA/F3 cells expressing TEL-Jak2 assessed as inhibition of STAT5 phosphorylation at 3 mg/kg, po after 8 hrs by Western blotting analysis; assay type: functional; details: BaF3, 8 h
How it was run: (§6)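 Mice bearing BaF3 TEL-JAK2 cells given a single oral dose of 3, 5 or 10 mg/kg and sacrificed at various times after dosing. Spleen lysates probed for phospho-STAT5 and total STAT5 by Western blot, and pSTAT5 inhibition assessed.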

[11] = molecular target: Tyrosine-protein kinase ABL1 (Homo sapiens, UniProt P00519); test: Inhibition of human Abl; how it was run: as §2
[12] = molecular target: Tyrosine-protein kinase Fgr (Homo sapiens, UniProt P09769); test: Inhibition of human Fgr; how it was run: as §2
[13] = molecular target: Casein kinase II subunit alpha (Homo sapiens, UniProt P68400); test: Inhibition of human recombinant 6 X His-tagged full length CK2alpha expressed in insect sf21 cells using CK2tide as substrate after 20 mins by fluorescence assay
[14] = Half life in beagle dog at 2.5 mg/kg, iv; assay type: ADME, organism-based, Canis lupus familiaris; design: dose 2.5 mg/kg, route intravenous; details: in vivo; how it was run: as §3
[15] = Half life in Wistar rat at 10 mg/kg, po and 3 mg/kg, iv; assay type: ADME, organism-based; details: in vivo
How it was run: (§7)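 Rat pharmacokinetics. Oral dose 10 mg/kg in 0.1% HPMC. IV dose 3 mg/kg in 40% DMA/40% PEG/20% saline. Clearance, half-life, Vdss and oral bioavailability derived from the plasma profiles.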

[16] = molecular target: ALK tyrosine kinase receptor (Homo sapiens, UniProt Q9UM73); test: Inhibition of human ALK; how it was run: as §2
[17] = molecular target: Non-receptor tyrosine-protein kinase TYK2 (Mus musculus, UniProt Q9R117); test: (§8) Inhibition of Tyk2 in mouse BA/F3 cells expressing TEL-Tyk2 assessed as inhibition of STAT5 phosphorylation by Western blotting analysis; assay type: cell-based; details: baf3
[18] = molecular target: Non-receptor tyrosine-protein kinase TYK2 (Mus musculus) (UniProt Q9R117); test: as §8; assay type: cell-based; details: BaF3
[19] = Cytotoxicity against mouse BA/F3 cells expressing TEL-Jak1 after 72 hrs by MTS assay; assay type: functional; details: BaF3, 72 h; how it was run: as §5
[20] = molecular target: Proto-oncogene tyrosine-protein kinase receptor Ret (Homo sapiens, UniProt P07949); test: Inhibition of human Ret; how it was run: as §2
[21] = Volume of distribution at steady state in Wistar rat at 10 mg/kg, po and 3 mg/kg, iv; assay type: ADME, organism-based; details: in vivo, read-out: Vdss; how it was run: as §7
Aurora kinase A = Aurora kinase A (Homo sapiens, UniProt O14965); test: Inhibition of human aurora A kinase; how it was run: as §2
Mus musculus [22] = test: Toxicity in SCID mouse xenografted with human UKE1 cells assessed as body weight loss at 3 mg/kg, po bid administered for 14 days measured on day 31 (reference value: 7.1%); assay type: organism-based; design: dose 3 mg/kg, route oral; details: in vivo, 336 h; how it was run: as §1
Mus musculus [23] = test: Toxicity in SCID mouse xenografted with human UKE1 cells assessed as body weight loss at 10 mg/kg, po bid administered for 14 days measured on day 31 (reference value: 7.1%); assay type: organism-based; design: dose 10 mg/kg, route oral; details: in vivo, 336 h; how it was run: as §1
[24] = Volume of distribution at steady state in beagle dog at 2.5 mg/kg, iv; assay type: ADME, organism-based, Canis lupus familiaris; design: dose 2.5 mg/kg, route intravenous; details: in vivo, read-out: Vdss; how it was run: as §3
[25] = molecular target: Tyrosine-protein kinase JAK1 (Mus musculus, UniProt P52332); test: (§9) Inhibition of Jak1 in mouse BA/F3 cells expressing TEL-Jak1 assessed as inhibition of STAT5 phosphorylation by Western blotting analysis; assay type: cell-based, BaF3
[26] = molecular target: Tyrosine-protein kinase JAK1 (Mus musculus) (UniProt P52332); test: as §9; assay type: cell-based; details: BaF3
[27] = molecular target: Vascular endothelial growth factor receptor 3 (Homo sapiens, UniProt P35916); test: Inhibition of human Flt4; how it was run: as §2
Mus musculus [28] = test: In vivo inhibition of Jak2 in mouse transfected with mouse BA/F3 cells expressing TEL-Jak2 assessed as inhibition of STAT5 phosphorylation at 10 mg/kg, po after 12 hrs by Western blotting analysis; assay type: functional; details: BaF3, 12 h; how it was run: as §6
[29] = molecular target: High affinity nerve growth factor receptor (Homo sapiens, UniProt P04629); test: Inhibition of human TrkA; how it was run: as §2
Canis familiaris [30] = test: Oral bioavailability in beagle dog at 10 mg/kg; assay type: ADME, organism-based, Canis lupus familiaris; details: in vivo; how it was run: as §3
Mus musculus [31] = test: In vivo inhibition of Jak2 in po dose3d mouse transfected with mouse BA/F3 cells expressing TEL-Jak2 assessed as inhibition of STAT5 phosphorylation after 6 to 12 hrs by Western blotting analysis; assay type: functional, organism-based; details: BaF3; how it was run: as §6
[32] = molecular target: Receptor-type tyrosine-protein kinase FLT3 (Homo sapiens, UniProt P36888); test: Inhibition of human Flt3; how it was run: as §2
[33] = Oral bioavailability in Wistar rat at 10 mg/kg; assay type: ADME, organism-based; details: in vivo; how it was run: as §7

Chain of Tyrosine-protein kinase JAK1 (P52332 whole entry): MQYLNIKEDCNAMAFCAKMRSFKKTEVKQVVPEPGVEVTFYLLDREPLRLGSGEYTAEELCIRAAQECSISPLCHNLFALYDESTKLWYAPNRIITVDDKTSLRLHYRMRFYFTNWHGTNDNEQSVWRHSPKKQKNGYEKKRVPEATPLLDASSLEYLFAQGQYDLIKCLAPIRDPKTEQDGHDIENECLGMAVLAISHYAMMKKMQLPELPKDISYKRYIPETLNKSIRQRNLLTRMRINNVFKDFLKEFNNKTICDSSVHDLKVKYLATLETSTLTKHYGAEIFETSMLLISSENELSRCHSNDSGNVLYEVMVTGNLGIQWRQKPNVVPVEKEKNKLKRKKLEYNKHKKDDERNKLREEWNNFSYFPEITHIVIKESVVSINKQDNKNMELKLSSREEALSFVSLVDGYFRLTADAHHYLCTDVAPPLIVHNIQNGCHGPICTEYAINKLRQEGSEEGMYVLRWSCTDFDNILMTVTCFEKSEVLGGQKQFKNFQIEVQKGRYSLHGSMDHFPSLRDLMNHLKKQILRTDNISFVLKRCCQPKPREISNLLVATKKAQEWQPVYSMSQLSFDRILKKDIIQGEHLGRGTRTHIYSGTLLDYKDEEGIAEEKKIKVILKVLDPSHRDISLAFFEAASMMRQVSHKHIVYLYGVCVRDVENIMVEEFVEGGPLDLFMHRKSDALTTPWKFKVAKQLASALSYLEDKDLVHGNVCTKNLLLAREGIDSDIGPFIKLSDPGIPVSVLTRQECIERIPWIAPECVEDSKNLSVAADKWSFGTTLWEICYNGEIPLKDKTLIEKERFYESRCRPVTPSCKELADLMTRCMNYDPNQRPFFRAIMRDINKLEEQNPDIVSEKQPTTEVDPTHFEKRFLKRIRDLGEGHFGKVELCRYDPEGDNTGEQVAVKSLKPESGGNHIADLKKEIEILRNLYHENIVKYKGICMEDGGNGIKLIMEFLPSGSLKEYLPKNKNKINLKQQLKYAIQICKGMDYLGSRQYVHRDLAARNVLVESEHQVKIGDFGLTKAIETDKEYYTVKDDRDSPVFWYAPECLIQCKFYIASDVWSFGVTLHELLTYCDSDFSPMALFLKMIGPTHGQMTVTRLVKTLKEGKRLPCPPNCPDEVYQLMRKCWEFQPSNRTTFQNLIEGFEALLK
Chain of Tyrosine-protein kinase JAK1 (Mus musculus) (P52332 whole entry): as above
Chain of High affinity nerve growth factor receptor (P04629 whole entry): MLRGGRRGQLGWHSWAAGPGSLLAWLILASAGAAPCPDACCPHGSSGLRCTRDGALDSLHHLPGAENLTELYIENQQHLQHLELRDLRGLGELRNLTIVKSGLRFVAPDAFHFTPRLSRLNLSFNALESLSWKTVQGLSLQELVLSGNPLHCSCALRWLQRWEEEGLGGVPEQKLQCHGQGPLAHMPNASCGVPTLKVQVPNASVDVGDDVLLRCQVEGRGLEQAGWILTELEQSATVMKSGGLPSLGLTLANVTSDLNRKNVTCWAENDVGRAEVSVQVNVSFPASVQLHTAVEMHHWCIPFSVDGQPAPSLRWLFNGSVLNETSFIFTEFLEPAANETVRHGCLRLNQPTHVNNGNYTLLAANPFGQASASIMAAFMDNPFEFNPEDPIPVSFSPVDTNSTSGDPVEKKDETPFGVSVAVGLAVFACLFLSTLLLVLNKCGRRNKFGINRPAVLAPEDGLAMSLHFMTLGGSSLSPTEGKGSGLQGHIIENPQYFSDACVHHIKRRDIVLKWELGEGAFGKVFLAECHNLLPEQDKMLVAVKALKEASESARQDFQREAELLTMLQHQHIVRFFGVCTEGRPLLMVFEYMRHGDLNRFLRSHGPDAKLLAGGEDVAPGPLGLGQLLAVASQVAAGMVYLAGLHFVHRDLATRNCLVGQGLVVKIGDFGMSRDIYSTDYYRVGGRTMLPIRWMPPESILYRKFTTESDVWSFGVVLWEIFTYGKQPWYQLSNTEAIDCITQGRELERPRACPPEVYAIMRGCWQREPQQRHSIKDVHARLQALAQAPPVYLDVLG
Chain of Receptor-type tyrosine-protein kinase FLT3 (P36888 whole entry): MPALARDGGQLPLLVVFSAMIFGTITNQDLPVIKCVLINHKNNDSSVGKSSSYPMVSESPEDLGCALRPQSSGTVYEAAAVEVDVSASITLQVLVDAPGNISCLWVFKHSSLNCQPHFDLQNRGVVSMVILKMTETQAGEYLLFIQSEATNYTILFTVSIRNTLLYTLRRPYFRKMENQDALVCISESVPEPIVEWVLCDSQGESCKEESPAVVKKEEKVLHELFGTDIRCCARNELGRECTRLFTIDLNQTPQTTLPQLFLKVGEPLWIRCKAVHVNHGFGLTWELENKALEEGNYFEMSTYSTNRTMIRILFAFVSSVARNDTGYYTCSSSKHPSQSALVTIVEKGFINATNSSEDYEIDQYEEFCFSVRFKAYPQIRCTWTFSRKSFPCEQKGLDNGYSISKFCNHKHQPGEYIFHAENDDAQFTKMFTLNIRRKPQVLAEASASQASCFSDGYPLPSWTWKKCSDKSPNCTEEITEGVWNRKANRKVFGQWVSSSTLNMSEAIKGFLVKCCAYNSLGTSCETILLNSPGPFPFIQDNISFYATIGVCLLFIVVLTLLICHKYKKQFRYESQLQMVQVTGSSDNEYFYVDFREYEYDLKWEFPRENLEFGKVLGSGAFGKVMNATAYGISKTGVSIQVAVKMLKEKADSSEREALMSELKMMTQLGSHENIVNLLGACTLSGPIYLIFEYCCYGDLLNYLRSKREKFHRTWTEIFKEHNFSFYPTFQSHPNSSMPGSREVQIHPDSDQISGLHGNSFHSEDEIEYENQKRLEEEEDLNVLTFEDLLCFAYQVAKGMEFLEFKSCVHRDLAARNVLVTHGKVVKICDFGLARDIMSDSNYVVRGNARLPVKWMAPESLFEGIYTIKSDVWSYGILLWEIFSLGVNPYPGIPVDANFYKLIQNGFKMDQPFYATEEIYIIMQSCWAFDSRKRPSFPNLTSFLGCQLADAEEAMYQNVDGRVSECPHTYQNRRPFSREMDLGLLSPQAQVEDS
Chain of Vascular endothelial growth factor receptor 3 (P35916 whole entry): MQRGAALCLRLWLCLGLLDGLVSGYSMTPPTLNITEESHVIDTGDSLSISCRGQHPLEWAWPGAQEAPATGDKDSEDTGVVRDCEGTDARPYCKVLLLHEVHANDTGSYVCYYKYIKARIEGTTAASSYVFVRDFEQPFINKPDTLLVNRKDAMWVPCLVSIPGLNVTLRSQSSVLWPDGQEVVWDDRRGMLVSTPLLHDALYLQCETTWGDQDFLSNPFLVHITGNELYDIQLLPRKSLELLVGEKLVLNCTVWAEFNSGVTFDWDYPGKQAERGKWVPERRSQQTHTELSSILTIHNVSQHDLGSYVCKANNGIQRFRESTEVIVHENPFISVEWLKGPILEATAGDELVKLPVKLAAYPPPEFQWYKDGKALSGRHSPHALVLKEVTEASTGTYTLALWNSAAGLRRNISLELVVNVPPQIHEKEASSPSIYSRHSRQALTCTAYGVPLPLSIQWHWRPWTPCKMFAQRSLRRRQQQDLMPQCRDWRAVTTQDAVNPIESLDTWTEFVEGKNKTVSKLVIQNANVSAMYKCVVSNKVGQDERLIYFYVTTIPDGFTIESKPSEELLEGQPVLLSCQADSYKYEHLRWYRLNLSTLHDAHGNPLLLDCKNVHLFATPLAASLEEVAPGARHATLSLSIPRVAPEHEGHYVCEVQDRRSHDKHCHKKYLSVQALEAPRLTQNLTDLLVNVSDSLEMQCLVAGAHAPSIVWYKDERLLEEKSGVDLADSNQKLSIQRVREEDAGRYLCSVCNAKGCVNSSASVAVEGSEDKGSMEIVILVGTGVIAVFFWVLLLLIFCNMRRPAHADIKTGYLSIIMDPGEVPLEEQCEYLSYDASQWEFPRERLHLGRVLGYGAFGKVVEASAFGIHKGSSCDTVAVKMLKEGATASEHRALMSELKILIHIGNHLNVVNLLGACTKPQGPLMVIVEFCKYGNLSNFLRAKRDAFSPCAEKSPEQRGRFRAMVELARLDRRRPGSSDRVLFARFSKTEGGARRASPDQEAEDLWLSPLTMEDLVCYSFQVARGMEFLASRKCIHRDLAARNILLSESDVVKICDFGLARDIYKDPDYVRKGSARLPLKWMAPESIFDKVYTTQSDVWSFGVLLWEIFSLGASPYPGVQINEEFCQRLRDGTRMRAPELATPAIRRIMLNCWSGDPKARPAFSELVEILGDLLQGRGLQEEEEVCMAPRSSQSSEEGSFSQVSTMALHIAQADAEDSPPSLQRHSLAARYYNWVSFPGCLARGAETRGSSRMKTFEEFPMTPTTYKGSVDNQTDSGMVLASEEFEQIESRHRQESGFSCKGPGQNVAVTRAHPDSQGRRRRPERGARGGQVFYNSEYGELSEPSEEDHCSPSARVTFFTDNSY
Chain of Protein kinase C zeta type (Q05513 whole entry): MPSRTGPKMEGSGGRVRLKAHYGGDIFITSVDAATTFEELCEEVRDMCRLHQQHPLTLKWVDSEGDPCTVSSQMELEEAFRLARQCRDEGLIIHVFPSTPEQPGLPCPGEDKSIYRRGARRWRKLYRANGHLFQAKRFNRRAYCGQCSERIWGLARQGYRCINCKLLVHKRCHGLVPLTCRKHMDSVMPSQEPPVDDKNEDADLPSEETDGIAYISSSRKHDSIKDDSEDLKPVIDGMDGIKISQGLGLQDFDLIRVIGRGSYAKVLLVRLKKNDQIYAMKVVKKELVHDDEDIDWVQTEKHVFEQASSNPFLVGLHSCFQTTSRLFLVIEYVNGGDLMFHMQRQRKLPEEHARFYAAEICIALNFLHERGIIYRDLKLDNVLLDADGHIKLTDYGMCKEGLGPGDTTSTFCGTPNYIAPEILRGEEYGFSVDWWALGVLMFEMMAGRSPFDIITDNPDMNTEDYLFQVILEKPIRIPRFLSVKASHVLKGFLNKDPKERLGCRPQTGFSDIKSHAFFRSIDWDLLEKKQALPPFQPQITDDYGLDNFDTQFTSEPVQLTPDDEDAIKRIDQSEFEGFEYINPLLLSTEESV

IC50 [2]: 22 nM | AUC (Canis familiaris [3]): 45 µM·h | IC50 [4]: 200 nM | IC50 [5]: 190 nM | inhibition [7]: Dose-dependent effect | IC50 [8]: 2000 nM | IC50 [11]: 25 nM | IC50 [12]: 33 nM | IC50 [13]: > 30 µM | half-life [14]: 744 min | half-life [15]: 96 min | IC50 [16]: 50 nM | IC50 [17]: 240 nM | inhibition [18]: Dose-dependent effect | IC50 [20]: 46 nM | Vd [21]: 2.2 L/kg | IC50 (Aurora kinase A): 58 nM | Vd [24]: 1.9 L/kg | IC50 [25]: 260 nM | inhibition [26]: Dose-dependent effect | IC50 [27]: 40 nM | IC50 [29]: 35 nM | F (Canis familiaris [30]): 64% | IC50 [32]: 45 nM | bioavailability [33]: 64%
Compound: C[C@H](Nc1nc(Nc2cn(C)cn2)c2cc[nH]c2n1)c1ncc(F)cn1
inhibition in vivo at 3 mg/kg [1]: 50% | GI50 [6]: 55 nM | GI50 [9]: 1800 nM | inhibition in vivo at 3 mg/kg (Mus musculus [10]): 30% | GI50 [19]: 220 nM | Activity (Mus musculus [22]): 7.2% | Activity (Mus musculus [23]): 3.1% | inhibition in vivo at 10 mg/kg (Mus musculus [28]): 50% | inhibition (Mus musculus [31]): Dose-dependent effect
